Experimental data published in ChEMBL document CHEMBL4330080, “Hydroxyazole scaffold-based Plasmodium falciparum dihydroorotate dehydrogenase inhibitors: Synthesis, biological evaluation and X-ray structural studies” (Eur J Med Chem, 2019).

What was measured:
[1] = target: T1, Dihydroorotate dehydrogenase (Plasmodium falciparum, UniProt Q54A96); assay: Inhibition of Plasmodium falciparum recombinant N-terminal His6-tagged DHODH (159-569 residues) expressed in Escherichia coli BL21(DE3) using DHO as substrate measured every min for 5 mins by DCPI dye-based photometric analysis
T1 sequence (Q54A96 whole entry): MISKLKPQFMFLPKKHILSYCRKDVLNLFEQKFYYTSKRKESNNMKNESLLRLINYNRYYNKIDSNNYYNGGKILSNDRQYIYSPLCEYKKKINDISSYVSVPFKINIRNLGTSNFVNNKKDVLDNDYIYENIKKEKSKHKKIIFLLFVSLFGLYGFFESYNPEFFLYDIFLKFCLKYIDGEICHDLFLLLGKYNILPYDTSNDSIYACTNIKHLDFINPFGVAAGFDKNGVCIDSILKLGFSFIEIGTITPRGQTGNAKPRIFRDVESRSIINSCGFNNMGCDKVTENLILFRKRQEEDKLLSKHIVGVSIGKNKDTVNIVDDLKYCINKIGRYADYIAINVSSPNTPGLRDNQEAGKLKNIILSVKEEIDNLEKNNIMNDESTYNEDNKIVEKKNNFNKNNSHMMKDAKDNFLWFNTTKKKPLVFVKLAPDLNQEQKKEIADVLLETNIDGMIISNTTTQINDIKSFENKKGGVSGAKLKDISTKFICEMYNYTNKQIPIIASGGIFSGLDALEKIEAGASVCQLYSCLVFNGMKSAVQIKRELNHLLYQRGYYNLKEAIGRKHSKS
Outline: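 N-terminally truncated recombinant enzyme, His-tag IMAC then size exclusion purified, in 50 mM Tris/HCl pH 7.8, 150 mM KCl, 0.1% Triton X-100 with 60 μM DCIP and 20 μM decylubiquinone. Started with 200 μM DHO; initial rate from DCIP absorbance at 600 nm over the first 5 min. IC50 is mean ± SE of three experiments.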

[2] = target: Dihydroorotate dehydrogenase (quinone), mitochondrial (Homo sapiens, UniProt Q02127); assay: Inhibition of human recombinant N-terminal GST-tagged DHODH (31 to 395 residues) expressed in Escherichia coli BL21(DE3) using DHO as substrate preincubated for 5 mins followed by substrate addition and measured for 5 mins by DCPI dye-based assay
Sequence of Dihydroorotate dehydrogenase (quinone), mitochondrial (Q02127 whole entry, the tested form may be a part): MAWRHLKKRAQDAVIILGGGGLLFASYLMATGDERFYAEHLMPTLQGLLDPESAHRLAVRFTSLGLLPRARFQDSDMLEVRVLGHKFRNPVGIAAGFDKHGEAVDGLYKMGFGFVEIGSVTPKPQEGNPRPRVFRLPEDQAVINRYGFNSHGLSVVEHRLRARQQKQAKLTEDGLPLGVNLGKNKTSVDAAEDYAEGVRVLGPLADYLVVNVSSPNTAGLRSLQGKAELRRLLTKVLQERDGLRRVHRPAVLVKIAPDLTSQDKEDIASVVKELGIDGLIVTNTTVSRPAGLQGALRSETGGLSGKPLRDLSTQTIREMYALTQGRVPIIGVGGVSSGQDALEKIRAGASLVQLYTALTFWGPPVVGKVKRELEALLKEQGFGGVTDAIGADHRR
Outline: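 GST-fused enzyme from E. coli, glutathione-affinity purified. Pre-incubated 5 min at 37°C in Tris buffer pH 8.0 with 100 μM coenzyme Q10, 50 μM DCIP and compounds (0.1% DMSO final). Started with 500 μM DHO; DCIP reduction followed at 650 nm over the first 5 min. IC50 is mean ± SE of three experiments.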

[3] = Selectivity ratio of IC50 for human recombinant DHODH to IC50 for Plasmodium falciparum recombinant DHODH
[4] = Dissociation constant, pKa of the compound by potentiometric analysis; assay type: physicochemical
[5] = Cytotoxicity against African green monkey COS7 cells after 48 hrs by MTT assay; assay type: cell-based; settings: chlorocebus aethiops, COS-7 cells
Outline: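 COS-7 cells in DMEM with 10% heat-inactivated FBS and gentamicin, 37°C, 5% CO2. Seeded at 10⁴ cells/well and left 16 h to adhere. Compounds added at several concentrations for 48 h. MTT added for 4 h, formazan dissolved in acidified Triton/isopropanol, OD read at 570 nm. CC50 from viability relative to control, given with 95% confidence interval of the fit.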

Plasmodium falciparum = assay: Anti-plasmodial activity against synchronized ring stage Plasmodium falciparum 3D7 infected in human erythrocytes assessed as reduction in parasitemia after 48 hrs by Sybr Green I dye-based flow cytometric analysis; assay type: functional, organism-based; settings: 3D7, 48 h
Outline: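 Parasites kept in O+ human erythrocytes in RPMI 1640 with HEPES pH 7.3, glutamine, glucose, gentamicin, 0.5mM hypoxanthine and 10% human serum, 4% hematocrit, 37°C in 1% O2/5% CO2. Sorbitol-synchronized rings; 1:2 serial dilutions from 300µM at 2% hematocrit, 1-2% parasitemia, 48h. SybrGreen I flow cytometry; triplicate points fitted to log[I] vs response for EC50.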

SMILES	IC50 [1] [µM]	IC50 [2] [µM]	Ratio IC50 [3]	pKa [4]	EC50 (Plasmodium falciparum) [µM]	CC50 at 48 h [5] [µM]
Cn1nc(O)c(C(=O)O)c1CSc1ccccc1	25	> 250	> 10	–	–	–
O=C(NCC(c1ccccc1)c1ccccc1)c1nonc1O	75	> 200	> 3	3.33	–	–
O=C(NCc1ccccc1)c1nsnc1O	35	> 200	> 6	3.69	–	–
Cn1nc(OCc2ccccc2)c(C(=O)O)c1COc1ccccc1	> 250	–	–	–	–	–
CCOc1nn(C)c(COc2ccccc2)c1C(=O)O	> 250	–	–	–	–	–
CN(Cc1c(C(=O)O)c(O)nn1C)c1ccccc1	23	> 250	> 10	–	–	–
Cn1nc(OCC2CC2)c(C(=O)O)c1COc1ccccc1	> 250	–	–	–	–	–
Cc1c(C(=O)NCC(c2ccccc2)c2ccccc2)c(O)nn1C	> 250	–	–	6.54	–	–
Cn1nc(O)c(C(N)=O)c1COc1ccccc1	> 250	–	–	–	–	–
Cn1cc(C(=O)NCC(c2ccccc2)c2ccccc2)c(O)n1	> 250	–	–	6.42	–	–
CCOC(=O)c1c(O)nn(C)c1COc1ccccc1	> 250	–	–	–	–	–

These reach a lower IC50 [1]. Values come first.

IC50 [1] [µM]	IC50 [2] [µM]	Ratio IC50 [3]	pKa [4]	EC50 (Plasmodium falciparum) [µM]	SMILES	CC50 at 48 h [5] [µM]
16	> 250	> 16	–	–	Cn1nc(O)c(C(=O)O)c1CNc1ccccc1	–
5.3	≥ 200	–	–	26.7	Cn1nc(O)c(C(=O)O)c1COc1ccc(C(F)(F)F)cc1	152
2.8	≥ 200	–	–	40.7	Cn1nc(O)c(C(=O)O)c1COc1cccc(C(F)(F)F)c1	167
12	> 200	–	3.72	35.9	O=C(NCC(c1ccccc1)c1ccccc1)c1nsnc1O	190
19	> 250	> 13	–	–	Cn1nc(O)c(C(=O)O)c1COc1ccccc1	–
